Source: publication PMC7263447 (Journal of medicinal chemistry, 2020)
Ends that are not written are not given here. * marks the point of attachment. Dnp = O=[N+]([O-])c1ccc(*)c([N+](=O)[O-])c1

Assays:
MDA-MB-231 cells [1] = assay: Antibody-dependent cellular cytotoxicity with haNK cells; assay type: cell-based, human; settings: 500 nM conjugate, anti-DNP antibody, haNK effector:target 5:1, 4 h, LDH release
Outline: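 Targets were 150000 MDA-MB-231 cells, pulsed 5 min at 37 °C at pH 7.4 or 6.0. They were then held with 25 μg/mL rabbit anti-DNP-KLH for 30 min at 4 °C. Effectors were IL-2-maintained F176V CD16+ NK-92 (haNK) cells at 5:1 in MEMα, 4 h, 37 °C. Supernatant LDH was read at 490/680 nm. Lysis % = (LDH − normal)/normal × 100, normal being antibody plus effectors without conjugate. Mean ± SEM, n = 3–12.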

MDA-MB-231 cells [2] = assay: Complement-dependent cytotoxicity; assay type: cell-based, human; settings: 1 μM conjugate, 12.5% PHS, 4 h, LDH release
Outline: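 Cells (240000 MDA-MB-231) were treated in suspension with 1 μM conjugate for 5 min at 37 °C, at pH 7.4 or 6.0. After washing they were opsonised with 25 μg/mL rabbit anti-DNP-KLH (30 min, 4 °C). Pooled human complement serum was added to 12.5% in DMEM for 4 h at 37 °C. Supernatant LDH was assayed in triplicate (30 min RT, 490/680 nm). Cytotoxicity is relative to antibody-only cells without peptide. Mean ± SEM, n = 3–12.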

MDA-MB-231 cells [3] = assay: Antibody recruitment assay, anti-DNP-A488, flow cytometry; assay type: cell-based, human; settings: 1 μM conjugate, pH 7.4 or 6.0, 25 μg/mL anti-DNP-A488, flow cytometry, n = 3
Outline: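 Conjugate held at 20 μM in 5 mM sodium phosphate pH 9.0 for 1 h at RT, then diluted and pH-adjusted with citrate/PBS. Cells were washed, stained with anti-DNP-A488 rabbit polyclonal for 30 min at 4 °C, fixed in 4% PFA and read by flow cytometry. Values are fold over pH 7.4 antibody-only cells.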

MDA-MB-231 cells [4] = assay: Antibody recruitment from pooled human serum; assay type: cell-based; settings: 1 μM conjugate, pH 7.4 or 6.0, 12.5% PHS, FITC-labeled anti-human IgG, n = 3
MDA-MB-231 cells [5] = assay: Antibody-dependent cellular cytotoxicity with PBMCs; assay type: cell-based, human
Outline: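 MDA-MB-231 cells (150000) were exposed to the pH-adjusted conjugate for 5 min at 37 °C, at pH 7.4 or 6.0. After washing, they were incubated with unconjugated rabbit anti-DNP-KLH (25 μg/mL, 30 min, 4 °C). Single-donor human PBMCs were added at 50:1 in RPMI 1640 for 4 h at 37 °C. Supernatant LDH was read at 490/680 nm. Cytotoxicity % = (LDH − normal)/normal × 100. Control normal release was effector-only or target-only at pH 7.4.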

MDA-MB-231 cells [6] = assay: Toxicity of conjugate alone; assay type: cell-based, human; settings: ≤10 μM conjugate only, LDH release (Figure S8)

With “Dnp-KEQNPIYWARYADWLFTTPLLLLELALLVDADEGTG [Conjugate 2]” as the substance, how does the “cell lysis (ADCC, haNK cells), maximum efficacy” value (MDA-MB-231 cells [1]) read?
Its value is ~ 40%.

And the “cell lysis (CDC)” value (MDA-MB-231 cells [2]; pH 6.0, anti-DNP antibody)?
Its value is 10%.

What about the “toxicity (CDC)” value (MDA-MB-231 cells [2]; pH 7.4, anti-DNP antibody) of the same substance?
The value was “no toxicity at all”.

And the “anti-DNP antibody recruitment (cellular fluorescence)” value (MDA-MB-231 cells [3])?
Its value is “highest level of cellular fluorescence”.

And the “antibody recruitment from serum (relative fluorescence)” value (MDA-MB-231 cells [4])?
Its value is “significant increase in relative fluorescence at pH 6.0 compared to that at pH 7.4”.

What about the “pH selectivity of PBMC-mediated cell lysis” value (MDA-MB-231 cells [5]; 1 μM conjugate, anti-DNP antibody, pH 6.0 vs 7.4) of the same substance?
Its value is ~ 2 fold.

What about the “cell lysis with mock anti-FITC antibodies or without antibodies (PBMCs)” value (MDA-MB-231 cells [5]; control, mock anti-FITC antibodies or no antibodies prior to PBMCs (Figure S7A)) of the same substance?
The value was “cell lysis was not observed”.

And the “cell lysis by conjugate only” value (MDA-MB-231 cells [6])?
The value was “cell lysis was not observed”.
